Results published in ChEMBL document CHEMBL1148339, “Synthesis, structure-activity relationships, and drug resistance of beta-d-3'-fluoro-2',3'-unsaturated nucleosides as anti-HIV Agents” (J Med Chem, 2004).

Biological target: T1, Adenosine deaminase (Bos taurus) (UniProt P56658)
T1 sequence (whole entry): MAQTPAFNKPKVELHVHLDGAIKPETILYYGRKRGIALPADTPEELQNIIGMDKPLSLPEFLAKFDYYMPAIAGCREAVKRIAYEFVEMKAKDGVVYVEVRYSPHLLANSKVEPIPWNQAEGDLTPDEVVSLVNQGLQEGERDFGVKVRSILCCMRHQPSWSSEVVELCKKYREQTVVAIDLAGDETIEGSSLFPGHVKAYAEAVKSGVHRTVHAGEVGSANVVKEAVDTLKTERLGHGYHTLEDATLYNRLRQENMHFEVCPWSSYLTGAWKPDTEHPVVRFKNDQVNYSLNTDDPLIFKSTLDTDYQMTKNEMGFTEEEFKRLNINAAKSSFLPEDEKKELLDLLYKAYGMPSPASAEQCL
Assay: Kcat/KM of compound against adenosine deaminase (ADA) was determined
Procedure, shortened: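 Deamination by calf intestinal mucosa adenosine deaminase (0.15 units, MW 33 000, in 2 mL) in phosphate buffer pH 7.4 at 25 °C, substrate 15–100 μM, monitored by UV at 265 nm. Initial rates from graphical fitting of concentration vs time; Vmax and KM from Lineweaver–Burk plot, kcat calculated from enzyme amount.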

A k cat/Km of 3.1e+06 M⁻¹ s⁻¹ was found for Nc1ncnc2c1ncn2[C@@H]1O[C@H](CO)[C@@H](O)[C@H]1O in this work.
